Drawing on ChEMBL document CHEMBL1141076 (J Med Chem, 2005), this text covers Kd for six molecules.

Molecules are shown by their SMILES.

Assay [1] concerns the target T1, Cyclic nucleotide-gated channel alpha-1 (Bos taurus, UniProt Q00194).
T1 sequence (Q00194 whole entry): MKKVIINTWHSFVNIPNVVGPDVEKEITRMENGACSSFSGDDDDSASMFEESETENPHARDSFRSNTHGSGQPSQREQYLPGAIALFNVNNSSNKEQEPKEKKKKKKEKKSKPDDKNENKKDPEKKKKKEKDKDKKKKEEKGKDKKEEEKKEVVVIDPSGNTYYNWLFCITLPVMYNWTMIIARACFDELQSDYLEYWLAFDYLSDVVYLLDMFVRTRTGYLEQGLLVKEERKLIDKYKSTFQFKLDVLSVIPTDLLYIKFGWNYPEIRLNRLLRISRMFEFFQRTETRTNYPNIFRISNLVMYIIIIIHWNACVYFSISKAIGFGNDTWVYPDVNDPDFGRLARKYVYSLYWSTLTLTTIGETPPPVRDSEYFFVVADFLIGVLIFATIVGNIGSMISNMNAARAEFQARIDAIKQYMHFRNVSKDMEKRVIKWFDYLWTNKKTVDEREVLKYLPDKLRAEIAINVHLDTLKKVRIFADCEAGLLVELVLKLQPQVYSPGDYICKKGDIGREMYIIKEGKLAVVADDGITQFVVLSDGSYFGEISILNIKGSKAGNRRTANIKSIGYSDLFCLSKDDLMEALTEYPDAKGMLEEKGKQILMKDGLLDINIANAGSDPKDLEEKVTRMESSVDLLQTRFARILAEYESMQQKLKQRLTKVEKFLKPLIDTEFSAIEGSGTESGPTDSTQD
Nature of the assay: Apparent dissociation constant against Cyclic nucleotide gated channel alpha 1 at 0 mV. The essentials: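 CNGA1 (bovine) expressed in Xenopus oocytes from 5-25 ng cRNA; inside-out patches at room temperature in symmetrical 130 mM NaCl, 2 mM HEPES, 1 mM EGTA, 0.02 mM EDTA, pH 7.6, saturating cGMP with blocker in bath. Depolarizations -80 to +60 mV in 10 mV steps. Fraction of current remaining fitted with Woodhull equation, giving KD at 0 mV and zδ.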

For assay [2], the target named is T1, Cyclic nucleotide-gated channel alpha-1. The assay is described as follows: Apparent dissociation constant against Cyclic nucleotide gated channel alpha 1 at +40 mV. The essentials:
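Bovine CNGA1 cRNA injected (5-25 ng) into Xenopus oocytes kept at 18 °C; inside-out excised patches recorded 1-6 days later at room temperature. Identical pipet/bath solution: 130 mM NaCl, 2 mM HEPES, 1 mM EGTA, 0.02 mM EDTA, pH 7.6. Blocker added to bath with saturating cGMP; steps -80 to +40 mV. End-of-pulse current corrected for ion accumulation/depletion. KD from I+D/I-D = KD/(KD+[D]).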

For `CN(C)CCOC(=O)c1ccc(NCCCCN)cc1`, the Kd in assay [1] turned out to be 970 µM; in assay [2] it was 210 µM.

Regarding `CCCCNc1ccc(C(=O)OCC[N+](C)(C)CCCNCCCN)cc1`, the Kd worked out at 0.0069 µM in assay [1] and 3e-05 µM in assay [2].

As for `CCCCNc1ccc(C(=O)OCC[N+](C)(C)CCCN)cc1`, the Kd is 1.4 µM in assay [1] and 0.074 µM in assay [2].

Take `CCCCNc1ccc(C(=O)OCC[N+](C)(C)CCCC)cc1`: the Kd in assay [1] was found to be 5.4 µM; in assay [2], 3.1 µM.

For `CC(=O)NCCCCNc1ccc(C(=O)OCCN(C)C)cc1`, the Kd came to 4000 µM in assay [1] and 2500 µM in assay [2].

Regarding `CN(C)CCOC(=O)c1ccc(N)cc1`, the Kd in assay [1] is 10000 µM; in assay [2], 2300 µM.
